# Measurements: ChEMBL document CHEMBL1144563 (Bioorg Med Chem, 2007)
# Tests used:
# [1] = Displacement of [3H]epibatidine from nAChRalpha, beta in rat cerebral cortex; assay type: tissue-based
# Outline: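 Washed male rat cerebral cortex homogenate, 3 mg wet weight, in 50 mM Tris pH 7.4 with NaCl, KCl, CaCl2 and MgCl2. 0.5 nM [3H]epibatidine with 10–12 compound concentrations, 1% DMSO final; 300 μM (–)-nicotine defined nonspecific binding. Incubated 4 h at room temperature, then filtered on PEI-soaked GF/B and counted. Nonlinear fit, at least three experiments.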
# Mus musculus [2] = assay: Antagonism of nicotine-induced seizures in ICR mouse at 50 mg/kg, sc; assay type: functional; set-up: scale not given: the % may be the effect or the level left; conditions: route subcutaneous
# Outline: (§1)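 Mice given saline or analog s.c. 10 min before nicotine. Percentage of animals seizing recorded. Dose-response from at least 4 doses with at least 8 mice per dose; AD50 with confidence limits, or % effect at highest dose.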
# Mus musculus [3] = assay: Antagonism of nicotine-induced antinociceptive effect in mouse at 30 mg/kg, sc by tail flick assay; assay type: functional; set-up: scale not given: the % may be the effect or the level left; conditions: route subcutaneous
# Outline: (§2)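 Mice given saline or analog s.c. at varied times before nicotine; tail-flick tested 5 min after nicotine. Baseline latency 2–4 s, cutoff 10 s. %MPE = (test−control)/(10−control)×100. 8–12 mice per dose, at least 4 doses; AD50 with confidence limits from dose-response, or % effect at top dose.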
# Mus musculus [4] = assay: Antagonism of nicotine-induced effect in mouse at 30 mg/kg, sc by hot plate assay; assay type: functional; set-up: scale not given: the % may be the effect or the level left; conditions: route subcutaneous
# Outline: (§3)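 Hot plate held at 55.0 C, mice in a 10 cm glass cylinder. Two control latencies taken at least 10 min apart (normal 8–12 s). Latency scored at jump or paw lick. %MPE = (test−control)/(40−control)×100. Analog given s.c. before nicotine; at least 8 mice per dose; % effect at highest dose.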
# Mus musculus [5] = assay: Antagonism of nicotine-induced seizures in sc dosed ICR mouse; assay type: functional; outline: as §1
# Mus musculus [6] = assay: Antagonism of nicotine-induced effect in mouse at 20 mg/kg, sc by hot plate assay; assay type: functional; set-up: scale not given: the % may be the effect or the level left; conditions: route subcutaneous; outline: as §3
# [7] = biological target: Neuronal acetylcholine receptor subunit alpha-7 (Rattus norvegicus, UniProt Q05941); assay: Displacement of [125I]iodoMLA from alpha-7 nAChR in rat cerebral cortex; assay type: tissue-based
# Neuronal acetylcholine receptor subunit alpha-7, sequence (Q05941 whole entry): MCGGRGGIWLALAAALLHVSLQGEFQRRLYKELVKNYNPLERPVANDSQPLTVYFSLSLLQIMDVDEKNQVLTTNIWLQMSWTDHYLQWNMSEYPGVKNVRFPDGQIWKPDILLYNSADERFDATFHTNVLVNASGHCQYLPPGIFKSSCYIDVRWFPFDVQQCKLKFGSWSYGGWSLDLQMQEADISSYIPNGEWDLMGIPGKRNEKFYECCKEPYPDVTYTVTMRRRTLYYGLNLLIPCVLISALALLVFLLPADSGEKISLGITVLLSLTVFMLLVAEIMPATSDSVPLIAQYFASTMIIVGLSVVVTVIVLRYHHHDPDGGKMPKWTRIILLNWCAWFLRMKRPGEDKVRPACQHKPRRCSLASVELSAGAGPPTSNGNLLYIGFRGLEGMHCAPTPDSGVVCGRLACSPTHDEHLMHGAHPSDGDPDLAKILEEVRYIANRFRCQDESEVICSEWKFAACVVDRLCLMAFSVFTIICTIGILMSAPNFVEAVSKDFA
# Mus musculus [8] = assay: Antagonism of nicotine-induced antinociceptive effect in sc dosed mouse by tail flick assay; assay type: functional; outline: as §2
Compound,Ki [1] [µM],Activity (Mus musculus [2]) [%],Activity (Mus musculus [3]) [%],Activity (Mus musculus [4]) [%],AD50 (Mus musculus [5]) [mg/kg],Activity (Mus musculus [6]) [%],Ki [7] [µM],AD50 (Mus musculus [8]) [mg/kg]
CCN1C[C@]2(COC(=O)c3ccccc3N3C(=O)C[C@@H](C)C3=O)CC[C@H](OC)[C@@]34[C@@H]5C[C@H]6[C@H](OC)[C@@H]5[C@](O)(C[C@@H]6OC)[C@](O)([C@@H](OC)[C@H]23)[C@@H]14,0.352,40,10,0,–,–,–,–
CCN1C[C@]2(COC(=O)c3ccccc3N3C(=O)CC(C)(C)C3=O)CC[C@H](OC)C34C2[C@H](OC)[C@](O)(C13)[C@@]1(O)C[C@H](OC)[C@H]2C[C@@H]4[C@@H]1[C@H]2OC,0.602,–,–,–,10,13,0.00178,1.8
CCN1C[C@]2(COC(=O)c3ccccc3N3C(=O)C(C)[C@H](C)C3=O)CC[C@H](OC)C34C2[C@H](OC)[C@](O)(C13)[C@@]1(O)C[C@H](OC)[C@H]2C[C@@H]4[C@@H]1[C@H]2OC (stereo partly drawn),0.321,0,–,–,–,25,0.00246,7
CCN1C[C@]2(COC(=O)c3ccccc3N3C(=O)C[C@H](C)C3=O)CC[C@H](OC)[C@@]34[C@@H]5C[C@H]6[C@H](OC)[C@@H]5[C@](O)(C[C@@H]6OC)[C@](O)([C@@H](OC)[C@H]23)[C@@H]14 [METHYLLYCACONITINE],0.739,–,–,–,2,15,–,12
